NPY-Y1 PAM-ag – human NPY-Y1 potentiation or agonism, primary screen | NPY-Y1 expressing cells, potentiator/agonist activation | activation, % at 3.6 µM | actives 0.37% (n = 220,000) | AID 1304; in the data active means activation above about 33%, passing the limit was not always enough;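 further: cells stimulated with NPY at EC10 then isoproterenol at EC100; 0% = low agonist plus stimulus and 100% = saturating agonist plus stimulus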
Target sequence (P25929 whole entry, looked up): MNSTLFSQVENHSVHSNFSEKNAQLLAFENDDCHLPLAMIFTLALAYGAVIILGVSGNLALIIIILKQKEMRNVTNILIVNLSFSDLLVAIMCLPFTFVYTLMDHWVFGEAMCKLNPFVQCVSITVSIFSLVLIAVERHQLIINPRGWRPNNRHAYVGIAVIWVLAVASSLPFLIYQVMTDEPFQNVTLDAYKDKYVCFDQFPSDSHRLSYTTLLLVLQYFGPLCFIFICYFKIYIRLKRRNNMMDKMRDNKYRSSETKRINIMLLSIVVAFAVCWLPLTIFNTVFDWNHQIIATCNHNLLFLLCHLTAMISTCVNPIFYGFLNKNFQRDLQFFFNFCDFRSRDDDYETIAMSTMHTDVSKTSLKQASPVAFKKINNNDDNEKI
NPY-Y2 antag – NPY-Y2 (human) receptor antagonism; inhibition, % at 2.7 µM; P49146; NPY-Y2 expressing cells, antagonist mode; actives 0.99% (n = 140,000); AID 793;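 further: 0% = vehicle with agonist challenge and 100% = reference antagonist with challenge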
NPY Y1 blocker – blocks the human neuropeptide Y Y1 receptor | AID 1040 | HEK293-CNG Y1 cells, membrane potential fluorescence; NPY at EC95, then isoproterenol | inhibition, % at 3.6 µM | actives 1% (n = 200,000) | P25929;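 active means inhibition above the campaign mean inhibition of all tested compounds plus 3 SD, cut at about 20% in these data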;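 further: 0% = DMSO wells given NPY plus isoproterenol and 100% = isoproterenol alone without NPY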
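Material: HEK293 cells with Y1 receptor plus CNG channel; times: compound incubation 1 h at room temperature, readout 45 min post-stimulation; signal: fluorescence, membrane potential probe; read-out basis: fluorescence ratio normalized to % inhibition between controls; benchmarks: full-block control isoproterenol-only wells, zero-block control NPY plus isoproterenol wells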
NPY2 pot ag – potentiates or activates human NPY-Y2 receptor; cells expressing NPY-Y2, potentiator/agonist read-out; activation, % at 3.6 µM; actives 0.45% (n = 220,000); AID 1359; in the data active means activation above about 27%;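 further: cells stimulated with NPY near EC25 plus isoproterenol at EC100; 0% = vehicle plus submaximal agonist and 100% = vehicle plus saturating agonist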
NPY-Y1 ant conf – confirmation of human neuropeptide Y receptor Y1 antagonists | HEK293-CNG NPY-Y1, membrane potential fluorescence, cAMP; NPY challenge against isoproterenol-raised cAMP | AID 1254 | actives 21% (n = 1,200) | inhibition, % at 3.6 µM | shares compounds with NPY Y1 blocker; in the data active means inhibition above about 20%;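 further: 0% = vehicle with agonist plus stimulus and 100% = stimulus alone without agonist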
NPY2 antag ctr – human NPY-Y2 antagonism in NPY-Y1 counter-screen. shares compounds with NPY Y1 blocker. HEK293 NPY-Y2 CNG membrane potential fluorescence; cells given NPY, then isoproterenol. inhibition, % at 3.6 µM. actives 28% (n = 1,200). AID 1255;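 further: 0% = DMSO with agonist challenge and 100% = reference antagonist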
The depositor's hits bear a star; . = no result shown. An excerpt weighted towards active compounds, which were near 1.9% of everything screened. Unless noted, no stated cut-off is given here; in the data, active means inhibition above about 17%; inactive means the rest.

SMILES | NPY-Y1 PAM-ag | NPY-Y2 antag | NPY Y1 blocker | NPY2 pot ag | NPY-Y1 ant conf | NPY2 antag ctr
CCOC(=O)C1(CCCc2ccccc2)CCN(C2CCSCC2)CC1 | -10 | . | 52* | -10 | 29* | 15
CCOC(=O)C1(Cc2ccccc2)CCN(Cc2cc(OC)c3c(c2)OCO3)CC1 | -1 | . | 25* | -8 | 7 | 10
CCS(=O)(=O)n1nc(-c2ccccc2)nc1SC | -11 | 3 | 3 | 5 | . | .
O=S(=O)(/N=C(/Nc1ccccc1)c1ccccc1O)c1ccccc1 | -1 | . | -2 | 1 | . | .
CCC(C)(C(=O)NC1CCCC1)N(Cc1ccco1)C(=O)c1ccc2c(c1)OCO2 (stereo not given) | 0 | 14 | 37* | -20 | 17 | 12
O=C1N(Cc2cccc(Cl)c2)C[C@@H]2C[C@@H](c3ccco3)N3CCC[C@@]123 | 3 | . | 22* | -15 | 12 | 6
CC(=O)c1c(C)[nH]c(C(=O)N(C)C(c2ccccc2)c2ccccc2)c1C | 5 | . | -2 | 4 | . | .
N#Cc1nc(COc2ccccc2)oc1N1CCC(Cc2ccccc2)CC1 | -72 | 13 | 32* | -24 | 21* | 21*
OCC1(CCCc2ccccc2)CCN(C2CCSCC2)CC1 | -14 | . | 25* | -28 | 10 | 12
CN(C(=O)c1ccc2c(c1)OCO2)C1(C(=O)NC2CCCCC2)CCCCC1 | 12 | 14 | 17 | 5 | . | .
CC(C)(C)NCC(=O)N/N=C/c1ccc(OCc2ccccc2)cc1 | -35 | . | 25* | -33 | 21* | 31*
CCN1CCc2c(C#N)c(NCc3ccccc3)nc(N(CC)CC)c2C1 | -38 | 13 | 34* | -21 | 11 | 28*
O=C(C[n+]1cc(-c2ccccc2)n2c1CCC2)OCc1ccccc1 | 2 | 6 | 4 | 1 | . | .
CCCCCCn1c(-c2cccs2)n[nH]c1=S | -4 | . | 2 | -10 | . | .
c1csc(CNc2nc(-c3cccs3)nc3ccccc23)c1 | -11 | . | 2 | 10 | . | .
CN1CCN(c2nc(-c3cccnc3)nc3scc(-c4ccccc4)c23)CC1 | -38 | . | 28* | -23 | 7 | 13
Oc1cc2ccccc2cc1-c1n[nH]c(=S)o1 | -26 | 15 | 40* | -29 | 19 | 14
CNS(=O)(=O)c1ccc(OC)c(-c2nnc3c4ccccc4c(C)nn23)c1 | -6 | 4 | 6 | -21 | . | .
Cc1ccc(-c2nc(CCN3C(=O)c4ccccc4C3=O)cs2)cc1 | -33 | 4 | 25* | -25 | 3 | 5
COc1cccc(C2NC(=O)NC(C)=C2C(=O)Nc2ccc(C)cc2)c1 (stereo not given) | 18 | 2 | 3 | -2 | . | .
CC(=O)n1cc([C@@H]2C=C(C(=O)Nc3ccccc3)O[C@H](OCc3ccc(CO)cc3)C2)c2ccccc21 | -17 | . | 34* | -24 | 20 | 9
Cc1ccc(-n2ncc(C(=O)N3CCc4ccccc4C3)c2NC(=O)c2ccco2)cc1C | -41 | 10 | 22* | -8 | 2 | 9
CCC1(C(=O)c2ccccc2)C(c2ccc([N+](=O)[O-])cc2)C1(C(=O)OC)C(=O)OC (stereo not given) | -34 | 9 | 22* | -8 | 7 | 4
Cc1ccc2nc(NC(=O)Cc3cccs3)sc2c1 | 32 | -4 | -11 | 21 | . | .
COc1cccc(OCc2nc(-c3ccc(Br)o3)no2)c1 | -35 | . | 15 | -34 | . | .
SMILES | NPY-Y1 PAM-ag | NPY-Y2 antag | NPY Y1 blocker | NPY2 pot ag | NPY-Y1 ant conf | NPY2 antag ctr
CCOCCCNC(=O)c1ccc(Cn2c(=O)[nH]c3ccsc3c2=O)cc1 | -9 | . | 11 | 2 | . | .
COc1ccccc1Nc1nc(N)nc(CN2CCC(Cc3ccccc3)CC2)n1 | -23 | 12 | 25* | -21 | 14 | 22*
CCOC(=O)N1CCN(S(=O)(=O)c2ccc(C(=O)Nc3ccc4c(c3)C(=O)NC4=O)cc2)CC1 | 3 | 3 | 0 | 11 | . | .
O=C(O)c1cc(/C=C/c2ccc(N3CCOCC3)cc2)nc2ccccc12 | -4 | . | 8 | 17 | . | .
CCOC(=O)C(Cc1ccccc1)C(=O)Nc1cccc(C)c1 (stereo not given) | -12 | 4 | 3 | 8 | . | .
CCOc1ccccc1CN1CCC(CO)(CCOc2ccccc2)CC1 | -49 | . | 31* | -32 | 14 | 17
CC1(/[N+]([O-])=C/c2ccccc2F)CCCCC1=O (stereo not given) | -5 | . | 3 | 6 | . | .
O=c1[nH][nH]c(C(F)(F)F)c1C=NCc1cccs1 | -9 | . | 2 | -2 | . | .
Cc1cc(C(=O)Cn2nc(C(=O)O)c3ccccc3c2=O)c(C)n1-c1ccc(F)cc1 | -39 | 13 | 22* | -23 | 14 | 12
COc1ccc(NC(=O)NNC(=O)c2ccccc2-n2cccc2)cc1OC | -2 | . | 0 | 5 | . | .
COc1ccc(-n2cc(-c3ccccc3)c3c(NCCCN4CCOCC4)ncnc32)cc1 | -18 | . | 26* | -27 | 13 | 7
CCOC(=O)c1c(NC(=O)C2COc3ccccc3O2)sc2c1CCN(Cc1ccccc1)C2 (stereo not given) | -64 | 5 | 22* | -16 | 23* | 20*
Cc1ccc(S(=O)(=O)N(C)CC(=O)Nc2nc3ccccc3s2)cc1 | -26 | 3 | -3 | 12 | . | .
CCN1CCN(CC(O)COc2ccc3c(c2)CCC3)CC1 (stereo not given) | -3 | 0 | 1 | -12 | . | .
COc1ccc2c(c1)C(C)=CC(C)(C)N2S(=O)(=O)c1ccc(Br)cc1 | -15 | . | 55* | -18 | 27* | 22*
O=C1C=C(NCc2ccc(Cl)c(Cl)c2)C2(CCCCC2)O1 | 3 | 15 | 42* | -6 | 10 | 7
C1=C(c2ccccc2)Nc2ccccc2N=C1c1ccccc1 | -19 | 15 | 25* | -6 | 18 | 10
Cc1ccc(Nc2nc(-c3c(C)nc4ncccn34)cs2)cc1 | -3 | 10 | 24* | -10 | 0 | 12
C[C@H]1CC[C@H]2C(=O)N3[C@H](c4ccccc4Br)[C@@H](C)CC[C@H]3C(=O)N2[C@@H]1c1ccccc1Br | -4 | 12 | 28* | 17 | 20 | 9
Cc1ccc2nc(NC(=O)CNS(=O)(=O)c3ccc(Br)s3)sc2c1 | -42 | 13 | 20* | -19 | 7 | 11
CCOC(=O)c1sc(NC(=O)C(C)Sc2nnc(N)s2)nc1C (stereo not given) | 15 | . | 0 | 3 | . | .
Cc1ccc(COC(=O)c2nn(-c3ccccc3)nc2N)cc1 | -57 | . | 29* | -36 | 23* | 15
O=C(c1nc2ccccn2c1CN1CCCC(OCc2ccccc2)C1)N1CCCC1 (stereo not given) | -19 | . | 24* | -18 | 12 | 5
